The test system of series [1] is B16. As to the kind of experiment: Inhibition of alpha-MSH-induced melanin production in mouse B16 cells at 10 uM after 72 hrs. In kind it is functional. Particulars: B16, 72 h. The method, boiled down: (§1)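 B16 melanoma cells (ATCC CRL6323) were seeded at 2.5 × 10³ per well and kept at 37 °C under 5% CO₂. They were stimulated with α-MSH for 72 h with compound present. Melanin released into the medium was read by absorbance at 405 nm against a synthetic melanin standard. % inhibition at 10 µM and IC₅₀ are means of 3–5 separate experiments.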

Series [2] concerns B16. The experiment in a line: Inhibition of alpha-MSH-induced melanin production in mouse B16 cells after 72 hrs. The class given is functional, cell-based. Particulars: B16, 72 h. Summed up: as §1
The target in series [3] is T1, Tyrosinase (Mus musculus) (UniProt P11344).
T1 sequence (whole entry): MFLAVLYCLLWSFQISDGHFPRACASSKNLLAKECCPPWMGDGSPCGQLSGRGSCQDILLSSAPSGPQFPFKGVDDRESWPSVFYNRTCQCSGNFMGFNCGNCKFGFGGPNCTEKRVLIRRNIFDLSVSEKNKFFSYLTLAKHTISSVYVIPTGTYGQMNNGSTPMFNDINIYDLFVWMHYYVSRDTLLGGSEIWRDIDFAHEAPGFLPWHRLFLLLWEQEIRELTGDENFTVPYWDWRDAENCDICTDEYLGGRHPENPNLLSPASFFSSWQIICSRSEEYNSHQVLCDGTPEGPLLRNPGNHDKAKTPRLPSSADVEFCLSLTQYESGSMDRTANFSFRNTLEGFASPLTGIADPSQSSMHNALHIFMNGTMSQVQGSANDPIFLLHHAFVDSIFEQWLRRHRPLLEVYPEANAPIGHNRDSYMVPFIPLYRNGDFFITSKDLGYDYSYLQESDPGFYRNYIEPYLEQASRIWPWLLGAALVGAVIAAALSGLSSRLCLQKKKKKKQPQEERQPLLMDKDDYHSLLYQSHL
The experiment in a line: Inhibition of cell free tyrosinase in alpha-MSH-induced mouse B16 cells assessed as effect on Dopa oxidation by spectrophotometry. Summed up: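 Cell-free tyrosinase came from B16 cells stimulated with α-MSH (10 nM). Cells were sonicated on ice in 50 mM sodium phosphate pH 6.8 with 1% Triton X-100 and 1 mM PMSF. The supernatant was dialysed and diluted to 80,000 U/mg protein. Dopa (5 mM), sample and enzyme were mixed in 50 mM phosphate pH 6.8. Dopa oxidation velocity was read spectrophotometrically.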

Series [4] has as its system B16. As to the kind of experiment: Inhibition of tyrosinase protein biosynthesis in alpha-MSH-induced mouse B16 cells after 48 hrs by Western blot. The class given is functional, cell-based. The method, boiled down:
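B16 cells were stimulated with α-MSH (10 nM) for 48 h with compound present. They were lysed in Tris/NaCl buffer (0.1% SDS, 1% NP-40, protease inhibitors, pH 7.4). Blots were probed overnight at 4 °C with anti-tyrosinase (1:1000), with GAPDH (1:5000) as internal control, then with HRP-conjugated secondary antibody.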
On the technique in general: Immunoblotting shows a protein as a band on a membrane.

The test system of series [5] is B16. The experiment in a line: Toxicity in alpha-MSH-induced mouse B16 cells assessed as effect on cell viability after 48 hrs by MTT assay. The class given is cell-based. Particulars: b16, 48 h. In general terms: Formazan colour is commonly taken as a measure of viable cells.

Activity calls are given as the source filed them. The rule behind the calls is not given here.

What is called inhibition is the percentage by which the read-out fell short of the control. The term IC50 denotes the concentration that inhibits the measured activity by half. A higher IC50 goes with weaker potency in that assay.

In turn, `Cc1ccc(CN2CCCNC2=O)cc1` had an inhibition at 10 µM with B16 [1] of 5%. This compound also gave an IC50 in the series with B16 [2] above 10 µM.

In the case of `O=C1NCCCN1CCc1ccccc1`, the inhibition at 10 µM with B16 [1] was determined as 10%. Moreover, the IC50 in the series on B16 [2] was above 10 µM.

For the compound `Cc1ccc(CN2CCNC2=O)cc1`, the inhibition at 10 µM in the series on B16 [1] was 14%. The compound also showed an IC50 in the series on B16 [2] above 10 µM.

In turn, `O=C1NCCN1Cc1ccc(Cl)cc1` displayed an inhibition at 10 µM in the series on B16 [1] of 10%. In the series with B16 [2], this compound had an IC50 above 10 µM.

`O=C1NCCN1Cc1ccccc1`: at 10 µM the inhibition with B16 [1] was 7%. Also, in the series on B16 [2], the IC50 was above 10 µM.

In turn, `CC(C)(C)c1ccc(CN2CCCNC2=S)cc1` returned an inhibition at 10 µM in the series with B16 [1] above 100%. Further, in the series with B16 [2], inhibition was half-maximal at 0.8 µM (IC50). Besides, the inhibition entry in series [3] was “inactive”. For the same compound, the inhibition entry in the series on B16 [4] is “Active”. Also, the Activity result in the series with B16 [5] was “Non-toxic”.

As for `S=C1NCCCN1CCc1ccccc1`, the inhibition at 10 µM in the series with B16 [1] amounted to 93%. 2.9 µM corresponded to half-maximal inhibition with B16 [2] (IC50).

In the series on B16 [1], `O=C1NCCCN1Cc1ccc(Cl)cc1` had an inhibition at 10 µM of 26%. The compound also came in with an IC50 in the series with B16 [2] above 10 µM.

In turn, `S=C1NCCN1CCc1ccccc1` came in with an inhibition at 10 µM in the series on B16 [1] of 40%. Moreover, in the series with B16 [2], the IC50 was above 10 µM.

As to `O=C1NCCN1CCCc1ccccc1`, in the series on B16 [1], the inhibition at 10 µM worked out at 10%. The same compound had an IC50 in the series with B16 [2] above 10 µM.

For `COc1ccc(CN2CCNC2=O)cc1`, in the series on B16 [1], the inhibition at 10 µM amounted to 13%. For the same compound, the IC50 in the series with B16 [2] is above 10 µM.

For the compound `O=C1NCCCN1Cc1ccccc1`, the inhibition at 10 µM in the series with B16 [1] was found to be 0%. For the same compound, the IC50 in the series with B16 [2] is above 10 µM.

Turning to `S=C1NCCN1Cc1ccccc1`, in the series on B16 [1], testing at 10 µM gave an inhibition of 35%. The compound further displayed an IC50 in the series with B16 [2] above 10 µM.

In the series with B16 [1], `CC(C)(C)c1ccc(CN2CCCNC2=O)cc1` yielded an inhibition at 10 µM of 30%. The compound further came in with an IC50 with B16 [2] above 10 µM.

Compound `S=C1NCCCN1Cc1ccc(Cl)cc1` displayed an inhibition at 10 µM with B16 [1] above 100%. For the same compound, the IC50 in the series with B16 [2] amounted to 2.4 µM.

With `S=C1NCCN1CCCc1ccccc1`, the inhibition at 10 µM in the series on B16 [1] amounted to 63%. For the same compound, the IC50 with B16 [2] came to 4.2 µM.

`OC[C@H]1O[C@@H](Oc2ccc(O)cc2)[C@H](O)[C@@H](O)[C@@H]1O` [ARBUTIN] registered an inhibition at 10 µM with B16 [1] above 100%.

Compound `COc1ccc(CN2CCCNC2=S)cc1` came in with an inhibition at 10 µM in the series with B16 [1] of 60%. The compound further gave an IC50 in the series with B16 [2] of 6.1 µM.

In the case of `Cc1ccc(CN2CCNC2=S)cc1`, the inhibition at 10 µM with B16 [1] was determined as 64%. This compound also displayed an IC50 in the series with B16 [2] of 4.8 µM.

With `O=C1NCCN1CCc1ccccc1`, in the series with B16 [1], the inhibition at 10 µM was found to be 15%. For the same compound, the IC50 with B16 [2] was above 10 µM.

In turn, `CCc1ccc(CN2CCCNC2=O)cc1` showed an inhibition at 10 µM with B16 [1] of 29%. The compound further displayed an IC50 with B16 [2] above 10 µM.

In turn, `COc1ccc(CN2CCCNC2=O)cc1` showed an inhibition at 10 µM with B16 [1] of 20%. In the series with B16 [2], this compound displayed an IC50 above 10 µM.

Compound `CCc1ccc(CN2CCCNC2=S)cc1` registered an inhibition at 10 µM in the series with B16 [1] above 100%. In addition, the IC50 in the series with B16 [2] was found to be 1.3 µM.

In the case of `Cc1ccc(CN2CCCNC2=S)cc1`, testing at 10 µM in the series with B16 [1] gave an inhibition of 80%. In addition, the IC50 in the series with B16 [2] was 5.1 µM.

In the series on B16 [1], `S=C1NCCN1Cc1ccc(Cl)cc1` returned an inhibition at 10 µM of 79%. Besides, the IC50 in the series on B16 [2] came out at 4.3 µM.

Take `S=C1NCCCN1Cc1ccccc1`: in the series on B16 [1], the inhibition at 10 µM was determined as 42%. The IC50 in the series on B16 [2] is above 10 µM.

`COc1ccc(CN2CCNC2=S)cc1` had an inhibition at 10 µM in the series with B16 [1] of 31%. Further, the IC50 with B16 [2] is above 10 µM.

In the series with B16 [1], `O=C1NCCCN1CCCc1ccccc1` came in with an inhibition at 10 µM of 10%. Also, in the series on B16 [2], the IC50 is above 10 µM.

Take `S=C1NCCCN1CCCc1ccccc1`: in the series with B16 [1], the inhibition at 10 µM was above 100%. The compound further gave an IC50 with B16 [2] of 2.1 µM.
